From ChEMBL document CHEMBL6115035 (J Med Chem, 2025)
Calls of active or inactive are those of the source. The rule behind the calls is not given here.

Tests used:
[1] = biological target: Cyclin-dependent kinase 12 (Homo sapiens) (UniProt Q9NYV4); assay: Binding affinity to CDK12 in human VCaP cells incubated for 4 hrs by streptavidin-biotin pull down assay; type: cell-based
Summary of the method: (§1)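 VCaP cells were treated with a biotinylated probe for 4 h and lysed in RIPA buffer. Lysate was incubated with streptavidin beads overnight at 4 °C. Beads were washed three times with PBST (0.1% Tween) and eluted in 2X SDS loading buffer. Proteins were separated by SDS-PAGE.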

[2] = biological target: Cyclin-dependent kinase 13 (Homo sapiens) (UniProt Q14004); assay: Binding affinity to CDK13 in human VCaP cells incubated for 4 hrs by streptavidin-biotin pull down assay; type: cell-based; summary of the method: as §1
Sequence of Cyclin-dependent kinase 13 (Homo sapiens) (Q14004 whole entry, looked up): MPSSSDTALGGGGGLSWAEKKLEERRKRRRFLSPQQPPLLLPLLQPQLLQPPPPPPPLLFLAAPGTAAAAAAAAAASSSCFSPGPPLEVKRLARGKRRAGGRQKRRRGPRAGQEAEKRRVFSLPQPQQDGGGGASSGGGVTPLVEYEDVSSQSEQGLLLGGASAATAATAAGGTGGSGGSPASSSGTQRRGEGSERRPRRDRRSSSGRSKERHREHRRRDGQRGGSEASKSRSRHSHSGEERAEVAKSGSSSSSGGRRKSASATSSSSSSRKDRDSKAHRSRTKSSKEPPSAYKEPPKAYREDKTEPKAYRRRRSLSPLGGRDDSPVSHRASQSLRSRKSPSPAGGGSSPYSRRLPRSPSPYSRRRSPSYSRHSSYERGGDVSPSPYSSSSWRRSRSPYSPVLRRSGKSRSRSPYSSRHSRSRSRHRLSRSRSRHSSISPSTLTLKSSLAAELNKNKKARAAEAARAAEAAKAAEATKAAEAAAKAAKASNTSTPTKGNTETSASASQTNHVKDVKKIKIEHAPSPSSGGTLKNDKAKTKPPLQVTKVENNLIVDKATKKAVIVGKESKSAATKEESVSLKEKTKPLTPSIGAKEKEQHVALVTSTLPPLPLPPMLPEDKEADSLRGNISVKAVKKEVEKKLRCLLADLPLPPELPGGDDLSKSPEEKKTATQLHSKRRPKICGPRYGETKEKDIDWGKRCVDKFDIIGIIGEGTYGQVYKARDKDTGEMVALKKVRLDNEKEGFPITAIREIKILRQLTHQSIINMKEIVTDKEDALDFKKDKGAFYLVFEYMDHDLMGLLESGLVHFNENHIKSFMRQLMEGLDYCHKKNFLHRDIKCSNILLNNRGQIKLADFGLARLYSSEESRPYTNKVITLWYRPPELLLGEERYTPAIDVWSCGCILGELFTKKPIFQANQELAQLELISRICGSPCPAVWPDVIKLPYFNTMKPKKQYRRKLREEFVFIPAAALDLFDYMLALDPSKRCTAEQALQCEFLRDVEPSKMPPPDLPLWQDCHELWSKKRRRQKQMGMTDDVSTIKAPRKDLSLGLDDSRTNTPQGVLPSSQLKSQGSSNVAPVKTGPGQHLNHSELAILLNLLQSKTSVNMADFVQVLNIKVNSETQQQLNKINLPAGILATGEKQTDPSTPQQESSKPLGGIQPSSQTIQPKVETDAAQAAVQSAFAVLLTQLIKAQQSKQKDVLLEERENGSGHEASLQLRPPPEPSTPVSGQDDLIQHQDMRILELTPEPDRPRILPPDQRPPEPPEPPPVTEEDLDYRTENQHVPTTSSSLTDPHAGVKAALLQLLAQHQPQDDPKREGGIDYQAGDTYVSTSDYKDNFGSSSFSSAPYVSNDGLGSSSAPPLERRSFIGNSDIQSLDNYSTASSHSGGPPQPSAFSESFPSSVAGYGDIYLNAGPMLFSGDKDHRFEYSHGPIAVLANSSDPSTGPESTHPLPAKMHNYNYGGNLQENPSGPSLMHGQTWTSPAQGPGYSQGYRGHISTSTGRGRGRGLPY

VCaP [3] = assay: Antiproliferative activity against human VCaP cells assessed as irreversible cell growth inhibition pretreated for 6 hrs followed by compound washout and subsequent addition of compound-free medium measured after 5 days by Cell Titer-Glo assay; type: functional, cell-based
Summary of the method: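 VCaP cells (DMEM GlutaMAX, 10% FBS) were exposed to compound for 6 h. The compound was then removed and cells were grown in compound-free medium for 5 days before the viability read-out.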

CDK6/cyclin D1 = CDK6/cyclin D1 (Homo sapiens, UniProt Q00534); assay: Inhibition of CDK6/cyclin D1 (unknown origin) by ADP-Glo kinase assay; type: protein-complex assay
Sequence of CDK6/cyclin D1 (P24385 whole entry): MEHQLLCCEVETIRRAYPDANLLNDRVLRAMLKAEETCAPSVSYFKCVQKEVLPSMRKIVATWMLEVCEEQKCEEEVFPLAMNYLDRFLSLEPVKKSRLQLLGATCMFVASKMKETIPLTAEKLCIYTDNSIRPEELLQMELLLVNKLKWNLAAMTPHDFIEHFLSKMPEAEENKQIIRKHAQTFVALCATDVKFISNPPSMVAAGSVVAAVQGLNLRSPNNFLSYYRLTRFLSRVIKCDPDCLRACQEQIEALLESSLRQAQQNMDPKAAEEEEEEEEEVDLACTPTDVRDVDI
Sequence of CDK6/cyclin D1 (Q00534 whole entry): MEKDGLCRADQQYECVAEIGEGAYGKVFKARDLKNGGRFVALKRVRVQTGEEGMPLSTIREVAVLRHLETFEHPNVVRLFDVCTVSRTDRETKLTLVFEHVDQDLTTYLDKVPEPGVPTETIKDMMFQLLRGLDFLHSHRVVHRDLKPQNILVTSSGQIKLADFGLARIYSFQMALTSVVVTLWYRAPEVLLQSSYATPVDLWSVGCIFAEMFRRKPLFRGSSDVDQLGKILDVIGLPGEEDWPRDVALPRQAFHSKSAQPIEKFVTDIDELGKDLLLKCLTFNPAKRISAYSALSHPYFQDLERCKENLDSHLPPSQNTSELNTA

CDK8/Cyclin C = CDK8/Cyclin C (Homo sapiens, UniProt P49336); assay: Inhibition of CDK8/Cyclin C (unknown origin) by ADP-Glo kinase assay; type: protein-complex assay
Sequence of CDK8/Cyclin C (P49336 whole entry): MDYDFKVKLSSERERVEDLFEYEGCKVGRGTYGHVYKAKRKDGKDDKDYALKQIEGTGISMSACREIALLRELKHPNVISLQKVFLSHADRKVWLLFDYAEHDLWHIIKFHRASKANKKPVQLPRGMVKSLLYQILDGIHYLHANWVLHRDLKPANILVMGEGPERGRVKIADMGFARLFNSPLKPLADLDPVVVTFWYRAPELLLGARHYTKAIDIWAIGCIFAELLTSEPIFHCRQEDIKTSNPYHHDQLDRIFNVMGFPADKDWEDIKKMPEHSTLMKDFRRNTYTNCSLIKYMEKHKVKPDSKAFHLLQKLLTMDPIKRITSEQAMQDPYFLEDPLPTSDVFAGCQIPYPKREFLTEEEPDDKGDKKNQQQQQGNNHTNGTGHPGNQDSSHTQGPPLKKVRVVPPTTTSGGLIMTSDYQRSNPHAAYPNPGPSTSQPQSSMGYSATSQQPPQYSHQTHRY
Sequence of CDK8/Cyclin C (P24863 whole entry, further chain): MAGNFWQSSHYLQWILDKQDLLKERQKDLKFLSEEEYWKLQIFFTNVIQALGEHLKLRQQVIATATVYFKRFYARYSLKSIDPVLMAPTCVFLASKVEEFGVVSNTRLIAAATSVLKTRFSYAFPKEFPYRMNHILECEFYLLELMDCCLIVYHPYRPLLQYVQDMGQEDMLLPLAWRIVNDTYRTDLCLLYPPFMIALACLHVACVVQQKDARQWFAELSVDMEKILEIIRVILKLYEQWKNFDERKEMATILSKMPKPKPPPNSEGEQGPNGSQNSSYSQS

[4] = biological target: Cyclin-dependent kinase 4/cyclin D1 (Homo sapiens, UniProt P11802); assay: Inhibition of CDK4/Cyclin D1 (unknown origin) by ADP-Glo kinase assay; type: protein-complex assay
Sequence of Cyclin-dependent kinase 4/cyclin D1 (P11802 whole entry): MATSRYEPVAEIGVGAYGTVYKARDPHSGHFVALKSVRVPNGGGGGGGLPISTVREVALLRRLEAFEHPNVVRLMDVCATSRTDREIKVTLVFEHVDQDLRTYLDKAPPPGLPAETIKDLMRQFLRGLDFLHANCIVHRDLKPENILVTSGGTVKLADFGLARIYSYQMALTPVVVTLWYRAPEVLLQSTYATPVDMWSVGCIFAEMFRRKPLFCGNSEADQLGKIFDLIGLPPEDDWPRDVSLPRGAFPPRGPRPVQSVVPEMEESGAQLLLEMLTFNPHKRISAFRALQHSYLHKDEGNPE
Sequence of Cyclin-dependent kinase 4/cyclin D1 (P24385 whole entry, further chain): as the sequence (P24385 whole entry) above

VCaP [5] = assay: Upregulation of c-PARP expression in human VCaP cells at 10 to 300 nM pretreated for 2 hrs followed by compound washout measured after 12 hrs by Western blot analysis; type: functional, cell-based; settings: dose 10-300 nM
Summary of the method: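 VCaP cells were grown in DMEM GlutaMAX with 10% FBS and P/S. After treatment they were washed with cold PBS and lysed in RIPA with protease inhibitors. Equal protein was run on 4–12% Bis-Tris SDS-PAGE, transferred to nitrocellulose, and probed for cleaved PARP with α-tubulin as loading control. Detection used HRP secondary antibodies.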

[6] = biological target: Cyclin-C/Cyclin-dependent kinase 19 (Homo sapiens, UniProt Q9BWU1); assay: Inhibition of CDK19/Cyclin C (unknown origin) by ADP-Glo kinase assay; type: protein-complex assay
CDK9/cyclin T1 = CDK9/cyclin T1 (Homo sapiens, UniProt P50750); assay: Inhibition of CDK9/Cyclin T1 (unknown origin) by ADP-Glo kinase assay; type: protein-complex assay
CDK9/Cyclin K = CDK9/Cyclin K (Homo sapiens, UniProt P50750); assay: Inhibition of CDK9/Cyclin K (unknown origin) by ADP-Glo kinase assay; type: protein-complex assay
Sequence of CDK9/Cyclin K (P50750 whole entry): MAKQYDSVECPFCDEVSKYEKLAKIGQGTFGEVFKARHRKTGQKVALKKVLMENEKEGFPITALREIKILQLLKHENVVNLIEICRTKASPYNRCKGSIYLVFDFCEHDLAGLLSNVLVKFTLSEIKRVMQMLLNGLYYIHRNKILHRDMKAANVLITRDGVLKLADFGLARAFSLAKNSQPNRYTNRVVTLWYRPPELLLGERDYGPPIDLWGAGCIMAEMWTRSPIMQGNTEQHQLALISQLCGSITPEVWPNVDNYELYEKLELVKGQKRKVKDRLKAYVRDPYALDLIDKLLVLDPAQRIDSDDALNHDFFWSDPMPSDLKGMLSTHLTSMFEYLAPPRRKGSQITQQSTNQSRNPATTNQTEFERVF
Sequence of CDK9/Cyclin K (O75909 whole entry, further chain): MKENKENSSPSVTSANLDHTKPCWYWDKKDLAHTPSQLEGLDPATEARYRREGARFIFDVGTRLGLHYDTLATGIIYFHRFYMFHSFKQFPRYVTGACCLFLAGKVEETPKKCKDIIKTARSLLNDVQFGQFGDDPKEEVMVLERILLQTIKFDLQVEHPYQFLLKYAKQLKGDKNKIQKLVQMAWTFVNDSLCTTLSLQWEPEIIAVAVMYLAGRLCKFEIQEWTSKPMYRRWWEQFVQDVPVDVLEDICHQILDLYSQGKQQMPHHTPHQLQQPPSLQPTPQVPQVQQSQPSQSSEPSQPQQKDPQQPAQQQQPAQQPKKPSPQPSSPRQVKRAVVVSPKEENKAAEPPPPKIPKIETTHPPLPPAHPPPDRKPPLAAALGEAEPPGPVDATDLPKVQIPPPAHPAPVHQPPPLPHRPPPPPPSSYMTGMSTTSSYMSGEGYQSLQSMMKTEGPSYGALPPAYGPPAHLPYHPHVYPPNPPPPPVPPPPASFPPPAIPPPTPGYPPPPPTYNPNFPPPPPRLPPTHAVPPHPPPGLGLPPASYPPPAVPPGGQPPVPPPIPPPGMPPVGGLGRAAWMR

[7] = biological target: T1, Cyclin-dependent kinase 5/CDK5 activator 1 (Homo sapiens, UniProt Q00535); assay: Inhibition of CDK5/p35NCK (unknown origin) by ADP-Glo kinase assay; type: protein-complex assay
T1 sequence (Q00535 whole entry): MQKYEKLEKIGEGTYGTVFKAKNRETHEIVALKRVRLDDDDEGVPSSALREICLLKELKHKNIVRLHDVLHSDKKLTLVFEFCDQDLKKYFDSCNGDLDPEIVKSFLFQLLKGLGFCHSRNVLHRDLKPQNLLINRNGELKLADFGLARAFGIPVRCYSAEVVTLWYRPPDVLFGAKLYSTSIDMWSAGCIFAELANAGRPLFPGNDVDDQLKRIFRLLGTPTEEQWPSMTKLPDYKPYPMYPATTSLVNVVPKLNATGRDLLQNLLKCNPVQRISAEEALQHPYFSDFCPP
T1 sequence (Q15078 whole entry, further chain): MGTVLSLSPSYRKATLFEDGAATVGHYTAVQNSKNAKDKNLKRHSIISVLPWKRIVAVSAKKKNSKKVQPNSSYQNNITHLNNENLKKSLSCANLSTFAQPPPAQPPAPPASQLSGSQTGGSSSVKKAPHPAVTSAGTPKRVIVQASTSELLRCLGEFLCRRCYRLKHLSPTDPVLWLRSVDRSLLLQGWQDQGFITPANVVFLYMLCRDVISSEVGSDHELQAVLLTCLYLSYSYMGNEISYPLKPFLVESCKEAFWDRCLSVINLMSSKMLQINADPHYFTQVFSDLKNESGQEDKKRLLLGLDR

VCaP [8] = assay: Downregulation of RAD51 expression in human VCaP cells at 10 to 300 nM pretreated for 2 hrs followed by compound washout measured after 12 hrs by Western blot analysis; type: functional, cell-based; settings: dose 10-300 nM
[9] = biological target: T1, Cyclin-dependent kinase 5/CDK5 activator 1; assay: Inhibition of CDK5/p25NCK (unknown origin) by ADP-Glo kinase assay; type: protein-complex assay
[10] = biological target: Cyclin-Y/Cyclin-dependent kinase 16 (Homo sapiens, UniProt Q00536); assay: Inhibition of CDK16/cyclin Y (unknown origin) by ADP-Glo kinase assay; type: protein-complex assay
CDK1/Cyclin E = CDK1/Cyclin E (Homo sapiens, UniProt P06493); assay: Inhibition of CDK1/Cyclin E1 (unknown origin) by ADP-Glo kinase assay; type: protein-complex assay
Summary of the method: (§2)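 Kinase inhibition was measured by ADP-Glo assay. IC50 values are means of three independent experiments.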

CDK7/Cyclin H/MNAT1 = CDK7/Cyclin H/MNAT1 (Homo sapiens, UniProt P50613); assay: Inhibition of CDK7/cyclin H/MAT1 (unknown origin) by ADP-Glo kinase assay; type: protein-complex assay
CDK1/Cyclin A = CDK1/Cyclin A (Homo sapiens, UniProt P06493); assay: Inhibition of CDK1/Cyclin A2 (unknown origin) by ADP-Glo kinase assay; type: protein-complex assay; summary of the method: as §2
VCaP [11] = assay: Antiproliferative activity against human VCaP cells measured after 5 days by Cell Titer-Glo assay; type: functional, cell-based; settings: 120 h
Summary of the method: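 Cells were seeded and incubated overnight at 37 °C, 5% CO2. Serial compound dilutions were then added. Viability was read by CellTiter-Glo luminescence after 5 days, and IC50 was obtained by curve fitting.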

VCaP [12] = assay: Antitumor activity against human VCaP cells xenografted in mouse assessed as reduction in tumor growth at 0.5 to 1.5 mg/kg, ip treated for 27 days; type: functional, organism-based; settings: dose 0.5-1.5 mg/kg, time 27.0 day
Summary of the method: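 VCaP CRPC cells (5×10^6) were injected […] NSG or CB17SCID mice. Dosing began at tumours of ~200–400 mm3: 0.5 or 1.5 mg/kg i.p. for 27 days. Vehicle was 20% PEG400, 6% Cremophor EL, 74% PBS. Tumours were collected at the end for Western blot.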

With C=CC(=O)Nc1cc(N(C(=O)NCc2ccccc2)[C@H]2CC[C@H](Nc3ccc(C#N)cn3)CC2)ccc1N1CCC(N(C)C(=O)CCOCCOCCOCCOCCNC(=O)CCCC[C@@H]2SC[C@@H]3NC(=O)N[C@@H]32)CC1 the Activity [1] was “Active” and the Activity [2] was “Active”.

With Cn1cc(-n2cnc3c(NCc4nc5cc(Cl)c(Cl)cc5[nH]4)nc(N4CCOCC4)nc32)cn1 the inhibition (VCaP [3]) was “inactive”.

In the case of Cn1cc(-c2ccc(N(C(=O)NCc3ccccc3)[C@H]3CC[C@H](Nc4ccc(C#N)cn4)CC3)cc2)ccc1=O, the IC50 (CDK6/cyclin D1) is reported as 8.79 µM, the IC50 (CDK8/Cyclin C) is reported as over 10 µM and the IC50 [4] is reported as 5.28 µM. The Activity (VCaP [5]) was “inactive”, the IC50 [6] was over 10 µM and the IC50 (CDK9/cyclin T1) was 0.515 µM. The IC50 (CDK9/Cyclin K) was 0.716 µM, the IC50 [7] was 5.07 µM and the Activity (VCaP [8]) was “inactive”. For the same compound, the IC50 [9] was 4.86 µM, the IC50 [10] was over 10 µM and the IC50 (CDK1/Cyclin E) was over 10 µM. For the same compound, the IC50 (CDK7/Cyclin H/MNAT1) was 0.679 µM and the IC50 (CDK1/Cyclin A) was over 10 µM.

In the case of C=CC(=O)Nc1cc(N(C(=O)NCc2ccccc2)[C@H]2CC[C@H](Nc3ccc(C#N)cn3)CC2)ccc1N1C[C@H]2C[C@@H]1CN2C, the IC50 (VCaP [11]) is reported as 0.0763 µM.

For C=CC(=O)Nc1cc(N(C(=O)NCc2ccccc2)[C@H]2CC[C@H](Nc3ccc(C#N)cn3)CC2)ccc1N1CCN(C)[C@@H](C)C1, the IC50 (VCaP [11]) was 0.0043 µM.

In the case of Cn1ncc(Cl)c1-c1cc(C(=O)N[C@H](CN)Cc2ccc(F)c(F)c2)oc1Cl, the Activity (VCaP [12]) is reported as “Active”.
